Laboratory results: ChEMBL document CHEMBL3611973, “Synthesis and biological evaluation of a novel betulinic acid derivative as an inducer of apoptosis in human colon carcinoma cells (HT-29)” (Eur J Med Chem, 2015)
Each block holds one compound with its values, some of them ahead of it. Calls of active or inactive are those of the source. No cut-off for these calls is given here.

How the values were obtained:
U-937 = assay: Cytotoxic activity against human U937 cells assessed as cell growth inhibition after 48 hrs by MTT assay; type: functional, cell-based; conditions: U-937, 48 h
Procedure, shortened: (§1)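 Log-phase cells (1.25-2.5×10^4/100 µl; RPMI 1640, HepG2 in high-glucose DMEM, 10% FBS) given compound in DMSO (final <0.1%), 0-50 µM, 48 h, 37 °C, 5% CO2. MTT 4 h, DMSO solubilization, OD 540 nm minus background; viability relative to untreated; IC50 by graphical extrapolation, ≥3 experiments in duplicate.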

HT-29 [1] = assay: Cytotoxic activity against human HT-29 cells assessed as cell growth inhibition after 48 hrs by MTT assay; type: functional, cell-based; conditions: HT-29, 48 h; procedure, shortened: as §1
Jurkat = assay: Cytotoxic activity against human Jurkat cells assessed as cell growth inhibition after 48 hrs by MTT assay; type: functional, cell-based; procedure, shortened: as §1
HepG2 = assay: Cytotoxic activity against human HepG2 cells assessed as cell growth inhibition after 48 hrs by MTT assay; type: functional, cell-based; conditions: HepG2, 48 h; procedure, shortened: as §1
MCF7 = assay: Cytotoxic activity against human MCF7 cells assessed as cell growth inhibition after 48 hrs by MTT assay; type: functional, cell-based; conditions: MCF7, 48 h; procedure, shortened: as §1
PBMC = assay: Cytotoxic activity against human PBMC cells assessed as cell growth inhibition after 48 hrs by MTT assay; type: cell-based; procedure, shortened: as §1
HT-29 [2] = assay: Cytotoxicity against human HT-29 cells assessed as cell viability after 48 hrs by MTT assay in presence of NAC; type: functional, cell-based; conditions: HT-29, 48 h
Procedure, shortened: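 HT-29 cells pre-incubated with 2.5 mM N-acetyl cysteine for 3 h, then exposed to compound and assayed for viability by MTT.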

HT-29 [3] = assay: Induction of apoptosis in human HT-29 cells assessed as ROS generation measured up to 15 mins by FACS analysis; type: functional, cell-based
Procedure, shortened: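 HT-29 (2.5×10^5/ml) exposed 0-2 h, washed, loaded with CM-H2DCFDA (5 μM in PBS) 30 min at 37 °C in the dark. DCF read by flow cytometry (ex 488/em 530 nm) on FSC/SSC-gated viable cells; mean fluorescence intensity, three independent experiments.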

HT-29 [4] = assay: Induction of apoptosis in human HT-29 cells assessed as late apoptotic cells using annexin V-FITC/propidium iodide staining at IC50 after 12 hrs by flow cytometry (reference value: 0.0%); type: functional
HT-29 [5] = assay: Induction of apoptosis in human HT-29 cells assessed as early apoptotic cells using annexin V-FITC/propidium iodide staining at IC50 after 12 hrs by flow cytometry (reference value: 0.1%); type: functional
HT-29 [6] = assay: Induction of apoptosis in human HT-29 cells assessed as late apoptotic cells using annexin V-FITC/propidium iodide staining at IC50 after 24 hrs by flow cytometry (reference value: 0.0%); type: functional
HT-29 [7] = assay: Induction of apoptosis in human HT-29 cells assessed as early apoptotic cells using annexin V-FITC/propidium iodide staining at IC50 after 24 hrs by flow cytometry (reference value: 0.1%); type: functional
HT-29 [8] = assay: Induction of apoptosis in human HT-29 cells assessed as late apoptotic cells using annexin V-FITC/propidium iodide staining at IC50 after 48 hrs by flow cytometry (reference value: 0.0%); type: functional
HT-29 [9] = assay: Induction of apoptosis in human HT-29 cells assessed as early apoptotic cells using annexin V-FITC/propidium iodide staining at IC50 after 48 hrs by flow cytometry (reference value: 0.1%); type: functional
HT-29 [10] = assay: Induction of apoptosis in human HT-29 cells assessed as loss of mitochondrial membrane potential using JC-1 dye at IC50 after 12 hrs by flow cytometry (reference value: 1.75%); type: functional
HT-29 [11] = assay: Induction of apoptosis in human HT-29 cells assessed as loss of mitochondrial membrane potential using JC-1 dye at IC50 after 24 hrs by flow cytometry (reference value: 1.75%); type: functional
HT-29 [12] = assay: Induction of apoptosis in human HT-29 cells assessed as loss of mitochondrial membrane potential using JC-1 dye at IC50 after 48 hrs by flow cytometry (reference value: 1.75%); type: functional
HT-29 [13] = assay: Induction of apoptosis in human HT-29 cells assessed as increase in caspase-3 activity at IC50 after 48 hrs by colorimetric assay; type: functional, cell-based
HT-29 [14] = assay: Induction of apoptosis in human HT-29 cells assessed as increase in caspase-9 activity at IC50 after 48 hrs by colorimetric assay; type: functional, cell-based
HT-29 [15] = assay: Induction of apoptosis in human HT-29 cells assessed as increase in caspase-8 activity at IC50 after 48 hrs by colorimetric assay; type: functional, cell-based
HT-29 [16] = assay: Induction of apoptosis in human HT-29 cells assessed as cleavage of PARP at IC50 after 24 to 48 hrs by Western blotting; type: functional, cell-based
HT-29 [17] = assay: Induction of apoptosis in human HT-29 cells assessed as chromatin condensation using Hoechst 33258 dye at IC50 after 48 hrs by confocal microscopic analysis; type: functional, cell-based
Procedure, shortened: (§2)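 HT-29 (2.5×10^5 cells/ml) treated 48 h at 37 °C, 5% CO2, washed, fixed in 4% paraformaldehyde (4 °C, 30 min), stained with Hoechst 33258 (5 µg/ml final, 37 °C, 30 min, dark), mounted in 50% glycerol on poly-L-lysine slides; confocal imaging at 100×.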

HT-29 [18] = assay: Induction of apoptosis in human HT-29 cells assessed as reduction in Bcl2/Bax ratio at IC50 after 12 to 48 hrs by Western blotting; type: functional, cell-based
Calf thymus DNA [19] = assay: Binding affinity to calf thymus DNA up to 2 hrs by absorption spectroscopy analysis; type: nucleic-acid assay; conditions: Bos taurus
Procedure, shortened: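 Compound stock in 60% ethanol/50 mM Tris-HCl/NaCl (pH 7.5), diluted in buffer, actual concentration set by molar extinction coefficient. CT-DNA held at 50 μg/ml (legend: 100 μg/mL) with varied compound, 37 °C, 2 h; UV-vis scanned 200-400 nm. θ from 260 nm absorbance; Kb as the reciprocal of ligand concentration at half-saturation of the isotherm.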

HT-29 [20] = assay: Induction of apoptosis in human HT-29 cells assessed as fragmentation using Hoechst 33258 dye at IC50 after 48 hrs by confocal microscopic analysis; type: functional, cell-based; procedure, shortened: as §2
Calf thymus DNA [21] = assay: Binding affinity to calf thymus DNA assessed as conformational change at 50 uM after 2 hrs by circular dichroism analysis; type: nucleic-acid assay; conditions: Bos taurus
Procedure, shortened: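 CT-DNA (500 μg/mL) incubated alone or with 50 μM compound for 2 h at 37 °C in 50 mM Tris-HCl/NaCl buffer; CD spectra recorded for conformation, with the positive band at 275 nm and the negative band at 245 nm (B-form) monitored.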

HT-29 [22] = assay: Induction of apoptosis in human HT-29 cells assessed as late apoptotic cells using annexin V-FITC/propidium iodide staining at IC50 by flow cytometry; type: functional, cell-based; conditions: TDE = time-dependent effect
HT-29 [23] = assay: Induction of apoptosis in human HT-29 cells assessed as early apoptotic cells using annexin V-FITC/propidium iodide staining at IC50 by flow cytometry; type: functional, cell-based; conditions: TDE = time-dependent effect
HT-29 [24] = assay: Induction of apoptosis in human HT-29 cells assessed as membrane blebbing using Hoechst 33258 dye at IC50 after 48 hrs by confocal microscopic analysis; type: functional, cell-based; procedure, shortened: as §2
HT-29 [25] = assay: Induction of apoptosis in human HT-29 cells assessed as apoptotic bodies using Hoechst 33258 dye at IC50 after 48 hrs by confocal microscopic analysis; type: functional, cell-based; procedure, shortened: as §2

SMILES: C=C(C)[C@@H]1CC[C@]2(C(=O)O)CC[C@]3(C)[C@H](CC[C@@H]4[C@@]5(C)CC[C@H](OC(=O)Cn6cc(-c7cnc(OC)nc7OC)nn6)C(C)(C)[C@@H]5CC[C@]43C)[C@@H]12
IC50 (U-937): 41.9 µM | IC50 (HT-29 [1]): 39.8 µM | IC50 (Jurkat): > 50 µM | IC50 (HepG2): > 50 µM | IC50 (MCF7): 44.7 µM | IC50 (PBMC): > 50 µM

K (Calf thymus DNA [19]): 8.38 ×10⁴ /M | Activity (Calf thymus DNA [21]): inactive
SMILES: C=C(C)[C@@H]1CC[C@]2(C(=O)O)CC[C@]3(C)[C@H](CC[C@@H]4[C@@]5(C)CC[C@H](OC(=O)Cn6cc(CO)nn6)C(C)(C)[C@@H]5CC[C@]43C)[C@@H]12
IC50 (HT-29 [2]): 30.4 µM | IC50 (U-937): > 50 µM | IC50 (HT-29 [1]): 14.9 µM | IC50 (Jurkat): 41.4 µM | IC50 (HepG2): > 50 µM | IC50 (MCF7): > 50 µM | IC50 (PBMC): > 50 µM | Activity (HT-29 [3]): Active | Activity (HT-29 [4]): 2% | Activity (HT-29 [5]): 14.1% | Activity (HT-29 [6]): 3.2% | Activity (HT-29 [7]): 17.1% | Activity (HT-29 [8]): 4.6% | Activity (HT-29 [9]): 25.2% | Activity (HT-29 [10]): 16.5% | Activity (HT-29 [11]): 30.5% | Activity (HT-29 [12]): 51.4% | Activity (HT-29 [13]): Active | Activity (HT-29 [14]): Active | Activity (HT-29 [15]): inactive | Activity (HT-29 [16]): Active | Activity (HT-29 [17]): Active | Activity (HT-29 [18]): Active | Activity (HT-29 [20]): Active | Activity (HT-29 [22]): tde | Activity (HT-29 [23]): tde | Activity (HT-29 [24]): Active | Activity (HT-29 [25]): Active

SMILES: C=C(C)[C@@H]1CC[C@]2(C(=O)O)CC[C@]3(C)[C@H](CC[C@@H]4[C@@]5(C)CC[C@H](OC(=O)Cn6cc(-c7ccccc7)nn6)C(C)(C)[C@@H]5CC[C@]43C)[C@@H]12
IC50 (U-937): > 50 µM | IC50 (HT-29 [1]): > 50 µM | IC50 (Jurkat): > 50 µM | IC50 (HepG2): > 50 µM | IC50 (MCF7): > 50 µM | IC50 (PBMC): > 50 µM

SMILES: C=C(C)[C@@H]1CC[C@]2(C(=O)O)CC[C@]3(C)[C@H](CC[C@@H]4[C@@]5(C)CC[C@H](OC(=O)Cn6cc(CCCC)nn6)C(C)(C)[C@@H]5CC[C@]43C)[C@@H]12
IC50 (U-937): > 50 µM | IC50 (HT-29 [1]): > 50 µM | IC50 (Jurkat): > 50 µM | IC50 (HepG2): 49.8 µM | IC50 (MCF7): > 50 µM

SMILES: C=C(C)[C@@H]1CC[C@]2(C(=O)O)CC[C@]3(C)[C@H](CC[C@@H]4[C@@]5(C)CC[C@H](OC(=O)Cn6cc(-c7ccc8[nH]ccc8c7)nn6)C(C)(C)[C@@H]5CC[C@]43C)[C@@H]12
IC50 (U-937): > 50 µM | IC50 (HT-29 [1]): > 50 µM | IC50 (Jurkat): > 50 µM | IC50 (HepG2): > 50 µM | IC50 (MCF7): > 50 µM

SMILES: C=C(C)[C@@H]1CC[C@]2(C(=O)O)CC[C@]3(C)[C@H](CC[C@@H]4[C@@]5(C)CC[C@H](OC(=O)Cn6cc(-c7ccc(C(=O)OCC)cc7)nn6)C(C)(C)[C@@H]5CC[C@]43C)[C@@H]12
IC50 (U-937): 40.1 µM | IC50 (HT-29 [1]): > 50 µM | IC50 (Jurkat): > 50 µM | IC50 (HepG2): > 50 µM | IC50 (MCF7): > 50 µM
